22 compounds from publication PMC6376552 (Antiviral Chemistry & Chemotherapy, 2019) can be followed below.

pEC50: −log10 of the molar value. Read-outs that look alike come from different tables or passages of the source.

Common to all, as to type: cell-based
The test system of one series is HIV-1 (IIIB strain). Put plainly: MT-4 antiviral cytoprotection assay, five-day multi-cycle, wild type HIV-1. The conditions noted are these: for anti-HIV activity in words / SI (selectivity index): wild type; for anti-HIV activity in words: MT-4 cells; for SI (selectivity index): CC50/EC50 ratio, MT-4. An outline of the steps: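 MT-4 cells were pre-infected with a fresh 1:250 dilution of concentrated HIV-1 IIIB stock, or mock-infected for cytotoxicity. Test compound was serially diluted 1:3 in DMSO, then 200-fold into RPMI with 10% FBS and 1% P/S. Controls were no-drug and 5 µM AZT. After 5 days at 37°C, viability was read by CellTiter-Glo luminescence. EC50/CC50 were taken as 50% signal decrease from sigmoidal fits; SI = CC50/EC50.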

The test system of a further series is MT-4 cells. Put plainly: MT-4 cytotoxicity assay. The conditions noted are these: MT-4 cell line, n = 3.
The next series in a line: MT-4 cytotoxicity assay. The conditions noted are these: human, MT-4 cells (mock-infected), CC50, MT-4 cell line, n = 3.
The test system of series [1] is HIV-1 encoding RT mutation K103N. Put plainly: MT-4 antiviral assay against HIV-1 encoding RT mutation K103N. The conditions noted are these: Human immunodeficiency virus 1, MT4, read-out: EC50 K103N.
For series [2], the system named is HIV-1 encoding RT mutation Y181C. Nature of the series: MT-4 antiviral assay against HIV-1 encoding RT mutation Y181C. To be noted: Human immunodeficiency virus 1, MT4, read-out: EC50 Y181C.
The mark [3] stands for this setting: Human immunodeficiency virus 1, IIIB, MT4, read-out: EC50 w.t.

In the case of “4-((4-amino-6–(2,6-difluoro-4-methoxybenzoyl)pyrimidin-2-yl)amino)benzonitrile [Compound 15]”, the pEC50 with HIV-1 (IIIB strain) (read-out: EC50 w.t., MT-4 cell line, HIV-1 IIIB wild type, n = 3) was 5.66. Besides, in the series on HIV-1 (IIIB strain), the “anti-HIV activity in words” value is “micromolar range”. The compound also gave a CC50 in the series with MT-4 cells of 7700 nM.

Take `COc1cc(F)c(C(=O)c2nc(N)cc(Nc3ccc(C#N)cc3)n2)c(F)c1` [Compound 11, 4-((6-amino-2–(2,6-difluoro-4-methoxybenzoyl)pyrimidin-4-yl)amino)benzonitrile]: in the series with HIV-1 (IIIB strain), the “SI (selectivity index)” value was determined as 7.14 and the “anti-HIV activity in words” value is “micromolar range”. Also, in the series with HIV-1 (IIIB strain) (setting [3]), the pEC50 was 6.06. In “MT-4 cytotoxicity assay”, this compound returned a CC50 at 5 days of 6240 nM.

On to `N#Cc1ccc(Nc2cc(N)nc(C(=O)c3c(F)cc(F)cc3F)n2)cc1` [Compound 12, 4-((6-amino-2–(2,4,6-trifluorobenzoyl)pyrimidin-4-yl)amino)benzonitrile], for which, in the series with HIV-1 (IIIB strain), the “SI (selectivity index)” value is on record as 24.3 and the “anti-HIV activity in words” value is “micromolar range”. Moreover, the pEC50 in the series with HIV-1 (IIIB strain) (setting [3]) is 5.76. The midpoint of cytotoxicity in “MT-4 cytotoxicity assay”, the CC50 at 5 days, lay at 42000 nM.

Turning to `COc1cc(F)c(C(=O)c2cc(N)nc(Nc3ccc(C#N)cc3)n2)c(F)c1` [Compound 13, 4-((4-amino-6–(2,6-difluoro-4-methoxybenzoyl)pyrimidin-2-yl)amino)benzonitrile], the pEC50 in series [1] is 6.65; with HIV-1 (IIIB strain) (setting [3]), 8.40; in series [2], 6.10. Moreover, in the series with HIV-1 (IIIB strain), the “SI (selectivity index)” value came out at 4900. In addition, the “anti-HIV activity in words” value in the series with HIV-1 (IIIB strain) was “low nanomolar activities”. For the same compound, the midpoint of cytotoxicity in “MT-4 cytotoxicity assay”, the CC50 at 5 days, lay at 19600 nM.

As for `N#Cc1ccc(Nc2nc(N)cc(C(=O)c3c(F)cc(F)cc3F)n2)cc1` [Compound 14, 4-((4-amino-6–(2,4,6-trifluorobenzoyl)pyrimidin-2-yl)amino)benzonitrile], the values for the pEC50 (in series [1]; in the series with HIV-1 (IIIB strain) (setting [3]); in series [2]) were 5.77, 7.59 and 5.41, respectively. For the same compound, the “SI (selectivity index)” value with HIV-1 (IIIB strain) amounted to 935. Also, in the series on HIV-1 (IIIB strain), the “anti-HIV activity in words” value is given as “low nanomolar activities”. This compound registered a CC50 at 5 days in “MT-4 cytotoxicity assay” of 24300 nM.

Take `N#Cc1ccc(Nc2cc(C(=O)c3c(F)cc(F)cc3F)nc(N)n2)cc1` [Compound 16, 4-((2-amino-6–(2,4,6-trifluorobenzoyl)pyrimidin-4-yl)amino)benzonitrile]: in the series with HIV-1 (IIIB strain), the “SI (selectivity index)” value stood at 0.025 and the “anti-HIV activity in words” value is listed as “micromolar range”. Further, the pEC50 with HIV-1 (IIIB strain) (setting [3]) was 4.40. In addition, in “MT-4 cytotoxicity assay”, it took 981 nM to reach half-maximal cytotoxicity (CC50 at 5 days).

Take `Cc1cc(C(=O)c2c(F)cc(F)cc2F)nc(Nc2ccc(C#N)cc2)n1` [Compound 18, 4-((4-methyl-6–(2,4,6-trifluorobenzoyl)pyrimidin-2-yl)amino)benzonitrile]: the negative logarithm of the EC50 (pEC50) with HIV-1 (IIIB strain) (setting [3]) is 6.80. In the series “MT-4 cytotoxicity assay”, the CC50 at 5 days turned out to be 57100 nM.

Turning to `COc1cc(C(=O)c2c(F)cc(F)cc2F)nc(Nc2ccc(C#N)cc2)n1` [Compound 22, 4-((4-methoxy-6–(2,4,6-trifluorobenzoyl)pyrimidin-2-yl)amino)benzonitrile], in the series with HIV-1 (IIIB strain), the “SI (selectivity index)” value worked out at 19.4. For the same compound, the pEC50 with HIV-1 (IIIB strain) (setting [3]) was 6.33. Besides, the CC50 at 5 days in “MT-4 cytotoxicity assay” came to 9160 nM.

For `COc1cc(F)c(Oc2cc(Cl)nc(Nc3ccc(C#N)cc3)n2)c(F)c1` [Compound 27, 4-((4-chloro-6–(2,6-difluoro-4-methoxyphenoxy)pyrimidin-2-yl)amino)benzonitrile], the pEC50 in series [1] was 6.38; in the series on HIV-1 (IIIB strain) (setting [3]), 7.72; in series [2], 5.78. In addition, the “SI (selectivity index)” value in the series with HIV-1 (IIIB strain) is listed as 847. Moreover, in the series “MT-4 cytotoxicity assay”, the CC50 at 5 days is 16100 nM.

In the case of `N#Cc1ccc(Nc2nc(Cl)cc(Oc3c(F)cc(F)cc3F)n2)cc1` [Compound 28, 4-((4-chloro-6–(2,4,6-trifluorophenoxy)pyrimidin-2-yl)amino)benzonitrile], the figures for the pEC50 (in series [1]; with HIV-1 (IIIB strain) (setting [3]); in series [2]) were 6.18, 7.28 and 5.60, respectively. In addition, in the series on HIV-1 (IIIB strain), the “SI (selectivity index)” value was 264. Half-maximal cytotoxicity in “MT-4 cytotoxicity assay” (CC50 at 5 days) was put at 14000 nM.

With `COc1cc(F)c(Nc2cc(Cl)nc(Nc3ccc(C#N)cc3)n2)c(F)c1` [Compound 29, 4-((4-chloro-6-((2,6-difluoro-4-methoxyphenyl)amino)pyrimidin-2-yl)amino)benzonitrile], the figures for the pEC50 (in series [1]; in the series on HIV-1 (IIIB strain) (setting [3]); in series [2]) were 6.69, 8.22 and 6.19, respectively. Also, the “SI (selectivity index)” value in the series on HIV-1 (IIIB strain) stood at 2667. Also, in “MT-4 cytotoxicity assay”, the CC50 at 5 days worked out at 16000 nM.

Regarding `N#Cc1ccc(Nc2nc(Cl)cc(Nc3c(F)cc(F)cc3F)n2)cc1` [Compound 30, 4-((4-chloro-6-((2,4,6-trifluorophenyl)amino)pyrimidin-2-yl)amino)benzonitrile], the pEC50 in series [1] is 5.99; with HIV-1 (IIIB strain) (setting [3]) it was 7.57; in series [2] it was 5.70. Besides, the “SI (selectivity index)” value in the series with HIV-1 (IIIB strain) is 378. Further, the CC50 at 5 days in “MT-4 cytotoxicity assay” was 10200 nM.

In the case of `COc1cc(F)c(Oc2cc(OC)nc(Nc3ccc(C#N)cc3)n2)c(F)c1` [Compound 31, 4-((4–(2,6-difluoro-4-methoxyphenoxy)-6-methoxypyrimidin-2-yl)amino)benzonitrile], the pEC50 in series [1] was 6.35; in the series on HIV-1 (IIIB strain) (setting [3]), 7.72; in series [2], 5.36. In addition, the “SI (selectivity index)” value with HIV-1 (IIIB strain) worked out at 832. In “MT-4 cytotoxicity assay”, this compound returned a CC50 at 5 days of 15800 nM.

Take `COc1cc(Oc2c(F)cc(F)cc2F)nc(Nc2ccc(C#N)cc2)n1` [Compound 32, 4-((4-methoxy-6–(2,4,6-trifluorophenoxy)pyrimidin-2-yl)amino)benzonitrile]: the negative-log EC50 (pEC50) is 6.25 in series [1], 7.27 with HIV-1 (IIIB strain) (setting [3]) and 5.11 in series [2]. In addition, in the series with HIV-1 (IIIB strain), the “SI (selectivity index)” value is 926. In addition, the midpoint of cytotoxicity in the series “MT-4 cytotoxicity assay”, the CC50 at 5 days, lay at 50000 nM.

With `COc1cc(F)c(Nc2cc(OC)nc(Nc3ccc(C#N)cc3)n2)c(F)c1` [Compound 33, 4-((4-((2,6-difluoro-4-methoxyphenyl)amino)-6-methoxypyrimidin-2-yl)amino)benzonitrile], the “SI (selectivity index)” value in the series on HIV-1 (IIIB strain) was 5571. Moreover, the negative logarithm of the EC50 (pEC50) with HIV-1 (IIIB strain) (setting [3]) is 8.15. Besides, in the series “MT-4 cytotoxicity assay”, half-maximal cytotoxicity (CC50 at 5 days) was put at 39000 nM.

For the compound `COc1cc(Nc2c(F)cc(F)cc2F)nc(Nc2ccc(C#N)cc2)n1` [Compound 34, 4-((4-methoxy-6-((2,4,6-trifluorophenyl)amino)pyrimidin-2-yl)amino)benzonitrile], the negative logarithm of the EC50 (pEC50) in series [1] was 5.92; in the series with HIV-1 (IIIB strain) (setting [3]) it was 7.66; in series [2], 5.70. Moreover, the “SI (selectivity index)” value in the series with HIV-1 (IIIB strain) came to 454. This compound gave a CC50 at 5 days in “MT-4 cytotoxicity assay” of 9990 nM.

With `COc1cc(F)c(Oc2cc(N)nc(Nc3ccc(C#N)cc3)n2)c(F)c1` [Compound 35, 4-((4-amino-6–(2,6-difluoro-4-methoxyphenoxy)pyrimidin-2-yl)amino)benzonitrile], the pEC50 in series [1] is 7.44; with HIV-1 (IIIB strain) (setting [3]), 8.70; in series [2], 6.20. The “SI (selectivity index)” value with HIV-1 (IIIB strain) is on record as 10,850. In addition, the CC50 at 5 days in the series “MT-4 cytotoxicity assay” worked out at 21700 nM.

Regarding `N#Cc1ccc(Nc2nc(N)cc(Oc3c(F)cc(F)cc3F)n2)cc1` [Compound 36, 4-((4-amino-6–(2,4,6-trifluorophenoxy)pyrimidin-2-yl)amino)benzonitrile], the pEC50 in series [1] is 7.17; in the series on HIV-1 (IIIB strain) (setting [3]) it was 7.17; in series [2], 5.18. For the same compound, the “SI (selectivity index)” value with HIV-1 (IIIB strain) is reported as 293. In addition, the CC50 at 5 days in the series “MT-4 cytotoxicity assay” stood at 19600 nM.

As for `COc1cc(F)c(Nc2cc(N)nc(Nc3ccc(C#N)cc3)n2)c(F)c1` [Compound 37, 4-((4-amino-6-((2,6-difluoro-4-methoxyphenyl)amino)pyrimidin-2-yl)amino)benzonitrile], the pEC50 was 7.21 in series [1], 8.52 with HIV-1 (IIIB strain) (setting [3]) and 6.36 in series [2]. The “SI (selectivity index)” value in the series on HIV-1 (IIIB strain) amounted to 5733. In the series “MT-4 cytotoxicity assay”, the CC50 at 5 days amounted to 17200 nM.

`N#Cc1ccc(Nc2nc(N)cc(Nc3c(F)cc(F)cc3F)n2)cc1` [Compound 38, 4-((4-amino-6-((2,4,6-trifluorophenyl)amino)pyrimidin-2-yl)amino)benzonitrile]: the pEC50 is 5.78 in series [1], 7.57 with HIV-1 (IIIB strain) (setting [3]) and 4.86 in series [2]. Besides, the “SI (selectivity index)” value in the series on HIV-1 (IIIB strain) is reported as 1289. The CC50 at 5 days in the series “MT-4 cytotoxicity assay” is 34800 nM.

`O=C1Nc2ccc(Cl)cc2[C@@](C#CC2CC2)(C(F)(F)F)O1` [EFV, efavirenz, reference compound]: the pEC50 in series [1] was 7.00; in series [2], 8.30. It took 20600 nM to reach half-maximal cytotoxicity in the series “MT-4 cytotoxicity assay” (CC50 at 5 days).

As to `Cc1cc(C#N)cc(C)c1Oc1nc(Nc2ccc(C#N)cc2)nc(N)c1Br` [ETR, etravirine, reference compound], the pEC50 in series [1] was 8.70; in the series with HIV-1 (IIIB strain) (setting [3]), 8.70; in series [2], 7.92. For the same compound, the “SI (selectivity index)” value with HIV-1 (IIIB strain) is listed as 2940. Further, the cytotoxic concentration (CC50) at 5 days in the series “MT-4 cytotoxicity assay” was determined as 5880 nM.

The pEC50 is the EC50 on a negative log10 scale, so that one unit is a factor of ten. As usually defined, the CC50 is the concentration giving 50% cytotoxicity. A higher CC50 goes with lower toxicity to the cells.
